Most compounds without a hit are left out; they make up all but 10% or so of the library.
PMI activator = increases human mannose-6-phosphate isomerase activity; activation factor at 20 µM; P34949; actives 0.005% (n = 190,000); purified human PMI, coupled resazurin fluorescence, 20 min; active compounds read high; 1 = vehicle control, 0 substrate-free wells;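 active = activation factor of 2 or more at 20 µM, relative to plate controls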
Target sequence (P34949 whole entry, looked up): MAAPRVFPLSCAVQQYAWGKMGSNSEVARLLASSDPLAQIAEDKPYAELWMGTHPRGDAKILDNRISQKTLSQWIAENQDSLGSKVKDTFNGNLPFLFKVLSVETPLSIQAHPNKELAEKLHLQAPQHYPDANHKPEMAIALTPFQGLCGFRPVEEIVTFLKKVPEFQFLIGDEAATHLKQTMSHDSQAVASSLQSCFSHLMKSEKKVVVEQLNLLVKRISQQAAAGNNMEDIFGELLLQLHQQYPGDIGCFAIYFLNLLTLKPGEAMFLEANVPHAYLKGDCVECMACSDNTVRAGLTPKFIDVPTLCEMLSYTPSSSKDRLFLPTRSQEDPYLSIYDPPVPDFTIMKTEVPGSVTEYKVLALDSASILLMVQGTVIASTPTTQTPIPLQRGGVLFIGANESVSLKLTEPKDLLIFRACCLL
WT yeast gro inh = growth inhibition of WT yeast, mitochondrial fusion screen; mitochondrial fusion phenotypic screen, WT strain; inhibition, % at 10 µM; actives 2.1% (n = 190,000); AID 1362; in the data active = inhibition above about 58%; tested in S. cerevisiae
Diaphorase act = counter-screen for diaphorase-based assays: diaphorase activators and chemical reducers. Diaphorase/resazurin coupled assay, resorufin fluorescence, 16 min; active compounds read high; 1 = vehicle wells, 0 = NADH-free wells. activation factor at 20 µM. actives 0.005% (n = 190,000). AID 1229;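 active = diaphorase activity raised at least twofold by the compound at 20 µM; inactive = activation factor below 2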
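Test system: Clostridium kluyveri diaphorase, purified enzyme; input: enzyme 0.07 U/mL final; buffer or medium: 50 mM HEPES pH 7.4 with 4.542 mM MgCl2, 0.005% Tween 20; also added: 0.114 mM NADH and 0.1 mM resazurin, final amounts; schedule: 16 min enzyme reaction, ambient temperature; technique: fluorescence of resorufin, 544 nm excitation, 590 nm emission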
PMI act hi M6P = activators of human phosphomannose isomerase at near-saturating mannose 6-phosphate | P34949 | coupled PMI enzyme assay, resazurin fluorescence, 20 min; active compounds read high; 1 = untreated enzyme, 0 = substrate-free blank | activation factor at 20 µM | actives 0.34% (n = 190,000) | AID 1216;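 active = activation factor of 2 or more at 20 µM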
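Technique: Diaphorase-driven resazurin-to-resorufin fluorescence, excitation 544, emission 590 nm | Assay system: Human PMI in coupled enzyme assay | Times: Enzyme reaction with compound 20 min at room temperature | Medium: HEPES-buffered pH 7.4 with magnesium and detergent | Reagent: Mannose-6-phosphate 1.0 mM (near-saturating) plus 0.22 mM NADP+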
Lmaj promast = inhibitors of Leishmania major promastigote growth | AID 1063 | inhibition, % at 10 µM | actives 9% (n = 200,000) | Leishmania major promastigotes, resazurin fluorescence viability; in the data active = inhibition above about 50%;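 note: promastigotes grown with compound for 44 hours at 28 °C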
* marks the source's active call; other numbers are inactive results; . = not tested or not shown.

SMILES | PMI activator | WT yeast gro inh | Diaphorase act | PMI act hi M6P | Lmaj promast
O=S(=O)(c1ccc(Cl)c(NC(=S)N/N=C/c2ccc(O)cc2)c1)N1CCOCC1 | 0.9 | 8 | 0.6 | 0.8 | 88*
CC(CN1CCN(C)CC1)OC(=O)c1ccc(Cl)cc1Cl (centres undefined) | 1.1 | 4 | 1 | 1.3 | 0
CCC1(c2ccc(F)cc2)NC(=O)N(CC(=O)Nc2ccc(S(N)(=O)=O)cc2)C1=O (centres undefined) | 1.1 | -1 | 0.9 | 1 | -7
N#CC1=C(N)Nc2nc3ccccc3n2C1c1ccc(Cl)cc1 (centres undefined) | 1.1 | 31 | 1 | 1 | 77*
COc1cc(OC)c(-c2nnc3n(CCc4ccccc4)c(=O)c4ccccc4n23)cc1OC | 0.8 | 15 | 0.7 | 0.9 | 25
c1ccc(COc2ccc(CN3CCN(c4ccccn4)CC3)cc2)cc1 | 1 | 33 | 0.9 | 1 | 95*
O=C1c2ccccc2C(=O)c2c1ccc1c(=O)n(C3CCCCC3)[nH]c21 | 0.9 | 33 | 0.8 | 0.5 | 99*
COc1ccc(C(=O)C2CCCN(Cc3ccc(C#CCCO)cc3)C2)cc1F (centres undefined) | 1 | -7 | 1.1 | 0.9 | 50*
O=C(Cc1ccccc1)NCc1n[nH]c(=S)n1-c1ccc(Br)cc1 | 1.1 | -18 | 0.9 | 1.1 | -5
O=C(CSc1nc2ccccc2[nH]1)NCc1ccco1 | 1 | 23 | 0.9 | 0.9 | 0
CC(C)CCCCCCNC(=S)Nc1ccc(S(=O)(=O)N2CCOCC2)cc1 | 1 | -2 | 0.8 | 1 | 50
CN1CCN(C(=O)c2ccc(CSc3ccc(Cl)cc3)cc2)CC1 | 1 | 25 | 1 | 1 | 100*
CCN(CC)CCNC(=O)c1ccc(CS(=O)(=O)c2ccc(Br)cc2)o1 | 1.2 | 3 | 1.1 | 1.1 | 78*
Cc1ccc2sc(N(CCCN(C)C)C(=O)c3ccc(Br)s3)nc2c1C | 1.1 | 87* | 1.2 | 1.1 | 95*
CC(C)C1C(c2ccccc2)N(C)C(c2ccccc2)CC1(O)c1ccccc1 (centres undefined) | 0.8 | 63 | 0.8 | 0.9 | 40
O=C(NC(=S)Nc1ccc(CN2CCCCC2)cc1)c1ccco1 | 1 | -12 | 1 | 1 | 28
Cc1ccc2c(c1)c1c3n2CCCNC3CCC1 (centres undefined) | 1 | -5 | 1.1 | 1.1 | 8
CC(C)OCCCn1c(-c2ccc(Br)cc2)c[nH]c1=S | 1.1 | 32 | 0.7 | 1.2 | -5
CCN(CC(=O)Nc1ccc(N2CCOCC2)cc1)C(=O)c1ccc(C(F)(F)F)cc1 | 0.9 | 10 | 0.9 | 1 | 3
CCOC(=O)C(=NC1CCS(=O)(=O)C1)NNc1ccc(Br)cc1 (centres undefined) | 1.6 | 59* | 0.9 | 2.4* | -4
Cn1c(-c2sc3cc(C(F)(F)F)cnc3c2-c2cccs2)n[nH]c1=S | 0.9 | 65* | 0.7 | 0.9 | 2
COc1ccccc1C(=O)C1CCCN(C(=O)CN2CCCCC2=O)C1 (centres undefined) | 0.9 | 2 | 0.9 | 1 | -3
C=CCOc1c(Br)cc(CNc2ccc(NC(=O)C(C)C)cc2)cc1OCC | 0.8 | -6 | 0.8 | 0.8 | 97*
Cc1cccc(C)c1OCCOCCN1CCN(C)CC1 | 1 | -9 | 0.9 | 1 | 4
O=C(CSCc1ccccc1)Nc1ccc(Cl)cn1 | 0.8 | 26 | 0.8 | 0.9 | 0
SMILES | PMI activator | WT yeast gro inh | Diaphorase act | PMI act hi M6P | Lmaj promast
Cn1c2c(c(=O)n(C)c1=O)C1(C(=O)Nc3ccccc31)C(C#N)=C(N)O2 (centres undefined) | 1.1 | 11 | 0.9 | 0.5 | 42
CCOc1ccc(Cc2c(Cl)nc(SC)nc2N(C)C)cc1 | 0.8 | 58 | 0.8 | 0.9 | -5
COc1ccccc1/C=c1\sc2nc(-c3cccs3)nn2c1=O | . | . | . | . | -11
Cc1ccc(CNC(=O)CNS(=O)(=O)c2ccc3nc(C)sc3c2)cc1 | 1 | 8 | 1 | 1 | -1
O=C(Oc1cccc(/C=N/Nc2nc(Nc3ccccc3)nc(N3CCOCC3)n2)c1)c1ccco1 | 0.8 | 23 | 0.8 | 0.9 | 65*
CN(Cc1ccccc1)CC(O)COc1ccc(CNCCc2ccncc2)cc1 (centres undefined) | 1 | 4 | 0.9 | 1.1 | 90*
